Source: paper PMC3738169 (Journal of medicinal chemistry, 2012)

Legend:
[1] = system: p-Akt T308 (PI3K/Akt pathway) in prostate cancer C4-2 cells; assay: p-Akt T308 Western blot in C4-2 cells; type: cell-based
In short: (§1)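 BT-549 cells (RPMI 1640, 10% FBS, 0.023 U/mL insulin) and C4-2 cells (RPMI 1640, 10% FBS) were seeded at 4×105 per 6 cm dish, grown 48 h to about 80% confluence, then moved to serum-free medium. Dosing was a 30 min concentration series with DMSO control, or a 3 h series or 30 min–6 h time course with PBS control. Lysates went to 12% SDS-PAGE and were probed for p-Akt T308, Akt and β-actin, with infrared detection and densitometry.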

[2] = system: p-Akt T308 (PI3K/Akt pathway) in breast cancer BT-549 cells; assay: p-Akt T308 Western blot in BT-549 cells; type: cell-based
In short: as §1

C4-2LucBAD cells [3] = settings: C42LucBAD cells that ectopically express BAD; cited from earlier work
Water solubility = settings: qualitative statement
[4] = system: p-Akt T308 in prostate cancer LNCaP cells; assay: p-Akt T308 Western blot in LNCaP cells; type: cell-based; settings: LNCaP cells incubated with 11, 3 h, dose-response, control PBS
In short: (§2)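 Cells were seeded at 4×105 per 6 cm dish, grown 48 h to about 80% confluence, then exposed to test compound for 3 h with PBS as control. C4-2LucBAD cells were in RPMI 1640, serum-free for 18 h beforehand. LNCaP cells were in T-Medium with 2.5% FBS. U-87 MG cells were in DMEM, serum-free. HEPES pH 7.4 lysates with protease and phosphatase inhibitors were blotted for p-Akt T308, Akt and β-actin.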

[5] = system: p-Akt T308 in glioblastoma-astrocytoma U-87 MG cells; assay: p-Akt T308 Western blot in U-87 MG cells; type: cell-based; settings: U-87 MG cells (no PSA) incubated with 11, 3 h, control PBS
In short: as §2

[6] = system: p-Akt T308 in C4-2LucBAD cells; assay: p-Akt T308 Western blot in C4-2LucBAD cells; type: cell-based; settings: 3 h, dose-response, control PBS
In short: as §2

C4-2LucBAD cells [7] = assay: Caspase 3 assay in C4-2LucBAD cells; type: cell-based
[8] = system: p-Akt T308 in breast cancer BT-549 cells; assay: C4-2 conditioned medium assay; type: cell-based; settings: 11 incubated in media conditioned by BT-549 cells
In short: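 Test compound held 6 h at 37 °C (5% CO2, humidified) in serum-free medium on producer cells; this line's arm used BT-549-conditioned medium. Medium then transferred to BT-549 cells for 3 h. Cells seeded 4×10^5 per 6 cm dish, grown 48 h to ~80% confluence; BT-549 medium carried 0.023 U/mL insulin. Phospho-Akt T308 read by Western blot of clarified lysates; n=3.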

[9] = system: purified active human PSA; p-Akt T308 in BT-549 cells; assay: Cleavage of compound 11 with purified PSA, then p-Akt T308 in BT-549 cells; type: cell-based; settings: 11 without PSA, added to BT-549 cells for 30 min
In short: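 Test compound was pre-incubated 6 h at 37 °C in 50 mM Tris-HCl, 0.1 M NaCl, pH 7.8 with increasing concentrations of enzymatically active PSA purified from human semen. It was then applied for 30 min to serum-starved BT-549 cells, maintained in RPMI 1640 with 10% FBS and 0.023 U/mL insulin. p-Akt T308 was read by Western blot against a PBS control, in three independent experiments.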

In the case of `CC(C)CC(N)C(=O)OCc1ccc(-c2cccc3c(=O)cc(N4CCOCC4)oc23)cc1` (stereo not shown) [Compound 10, 4-(2-morpholino-4-oxo-4H-chromen-8-yl) benzyl-2-amino-4-methylpentanoate], the “PI3 kinase inhibitory potency relative to LY294002” value ([1]; C4-2 and BT-549 cells, p-Akt T308 read-out, 30 min) was “comparable to LY294002”, the “concentration that completely inhibited Akt phosphorylation” value ([1]; C4-2 cells, 30 min, dose-response analysis) was 30 µM and the “concentration that completely inhibited Akt phosphorylation” value ([2]; BT-549 cells, 30 min, dose-response analysis) was 30 µM.
For `O=c1cc(N2CCOCC2)oc2c(-c3ccccc3)cccc12` [LY294002], the induction of apoptosis (C4-2LucBAD cells [3]) is listed as “induces apoptosis” and the water solubility (Water solubility) is listed as “poor water solubility”.
For “Mu-LEHSSKLQL-8-(4-(Hydroxymethyl)phenyl)-2-morpholino-4H-chromen-4-one [Compound 11]”, the “p-Akt T308 levels” value ([1]; C4-2 cells incubated with 11, 3 h, dose-response, control PBS) was “dose-dependent reduction”, the “p-Akt T308 levels, time course” value ([1]; C4-2 cells treated with 11 from 30 min to 6 h, vs control, Western blot, three independent experiments) was “time-dependent reduction” and the “p-Akt T308 levels” value ([2]; BT-549 cells (no PSA) incubated with 11, 3 h, control PBS) was “No significant reduction”. The “p-Akt T308 levels, time course” value ([2]; BT-549 cells treated with 11 from 30 min to 6 h, Western blot, three independent experiments) was “no significant differences”, the “p-Akt T308 levels” value [4] was “dose-dependent reduction” and the “p-Akt T308 levels” value [5] was “No significant reduction”. For the same molecule, the “p-Akt T308 levels” value [6] was “dose-dependent reduction”, the “Caspase 3 activity compared with active inhibitor” value (C4-2LucBAD cells [7]; 6 h) was “Somewhat lower levels” and the “Caspase 3 activity (apoptosis)” value (C4-2LucBAD cells [7]; 6 h after administration, fluorogenic substrate Ac-DEVD-7-amido-4-trifluoromethylcoumarin, n=2, vs DMSO control) was “increased”. The “p-Akt T308 levels in BT-549 cells after 11 incubated in BT-549 conditioned media” value [8] was “had no effects” and the “p-Akt T308 levels in BT-549 cells, 11 without enzymatically active PSA” value [9] was “had no effect”.
